Reference: ChEMBL document CHEMBL3046702, “Herbicidal, plant growth inhibitory, and cytotoxic activities of bismuthines containing aromatic heterocycles” (J Agric Food Chem, 2003)
The source made the active and inactive calls. The rule behind the calls is not given here.

Columns and labels:
[1] = test system: Trifolium pratense; test: Herbicidal activity against Trifolium pratense var. Kenland (red clover) assessed as inhibition of seed respiration during germination after 72 hr by polarographic analysis; type: functional, organism-based
In short: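 Red clover seeds were exposed to the bismuthines during germination, with respiration followed over the imbibition time. Values were taken at 72 h as the concentration giving 50% inhibition of seed respiration, using means of three experiments.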

[2] = test system: Trifolium pratense; test: Herbicidal activity against Trifolium pratense var. Kenland (red clover) assessed as inhibition of seed germination after 48 hr; type: functional, organism-based; details: read-out: I50
[3] = test system: Lolium multiflorum; test: Herbicidal activity against Lolium multiflorum var. Gulf (Italian ryegrass) assessed as inhibition of seed germination after 48 hr; type: functional, organism-based; details: read-out: I50
[4] = test system: Phaseolus vulgaris; test: Herbicidal activity against Phaseolus vulgaris assessed as inhibition of mitochondrial oxygen uptake; type: functional, organism-based; details: read-out: I50
[5] = test system: Lactuca sativa; test: Herbicidal activity against Lactuca sativa var.Roman (lettuce) assessed as inhibition of seed germination after 48 hr; type: functional, organism-based; details: read-out: I50
[6] = test system: Artemia salina; test: Toxicity in Artemia salina (brine shrimp) larvae assessed as mortality; type: organism-based; details: in vivo
In short: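 Brine shrimp lethality test on *Artemia salina* larvae, run across several concentrations up to a top level of 1000 µM. Mortality was scored at each concentration, and LC50 values in µM were derived from the concentration–mortality data.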

[7] = test system: Lolium multiflorum; test: Herbicidal activity against Lolium multiflorum var. Gulf (Italian ryegrass) seedlings assessed as root length rate at 3 uM after 48 hr relative to control; type: functional, organism-based
In short: (§1)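 Italian ryegrass seedlings grown with 0, 0.5, 1, 3, 5, 7.5 or 10 µM of each bismuthine. Shoot and root lengths were measured at 48 h and expressed as a percentage of the average untreated control length.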

[8] = test system: Lactuca sativa; test: Herbicidal activity against Lactuca sativa var.Roman (lettuce) seedlings assessed as root length at 5 uM after 120 hr (reference value: 18 to 19 mm); type: functional, organism-based
[9] = test system: Physalis ixocarpa; test: Herbicidal activity against Physalis ixocarpa assessed as inhibition of seed respiration during germination after 72 hr by polarographic analysis; type: functional, organism-based
[10] = test system: Lolium multiflorum; test: Herbicidal activity against Lolium multiflorum var. Gulf (Italian ryegrass) seedlings assessed as shoot length rate at 7.5 uM after 48 hr relative to control; type: functional, organism-based; in short: as §1
[11] = test system: Radical scavenging activity; test: Antioxidant activity assessed as DPPH free radical scavenging activity at 5 to 100 uM after 30 min by TLC autographic assay; type: functional
[12] = test system: Lactuca sativa; test: Herbicidal activity against Lactuca sativa var.Roman (lettuce) seedlings assessed as root length at 25 uM after 120 hr (reference value: 18 to 19 mm); type: functional, organism-based
[13] = test system: Lactuca sativa; test: Herbicidal activity against Lactuca sativa var.Roman (lettuce) seedlings assessed as shoot length at 50 uM after 120 hr (reference value: 27 to 31 mm); type: functional, organism-based
[14] = test system: Lactuca sativa; test: Herbicidal activity against Lactuca sativa var.Roman (lettuce) seedlings assessed as shoot length at 10 uM after 120 hr (reference value: 27 to 31 mm); type: functional, organism-based
[15] = test system: Lolium multiflorum; test: Herbicidal activity against Lolium multiflorum var. Gulf (Italian ryegrass) seedlings assessed as shoot length rate at 3 uM after 48 hr relative to control; type: functional, organism-based; in short: as §1
[16] = test system: Lolium multiflorum; test: Herbicidal activity against Lolium multiflorum var. Gulf (Italian ryegrass) seedlings assessed as root length rate at 0.5 uM after 48 hr relative to control; type: functional, organism-based; in short: as §1
[17] = test system: Lolium multiflorum; test: Herbicidal activity against Lolium multiflorum var. Gulf (Italian ryegrass) seedlings assessed as shoot length rate at 5 uM after 48 hr relative to control; type: functional, organism-based; in short: as §1
[18] = test system: Radical scavenging activity; test: Antioxidant activity assessed as DPPH free radical scavenging activity at 5 to 100 uM after 30 min by spectrophotometric analysis; type: functional
In short: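 DPPH reduction by the compounds was read spectrophotometrically at 517 nm after 30 min. 100% DMSO served as the blank and quercetin as the reference scavenger.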

[19] = test system: Lactuca sativa; test: Herbicidal activity against Lactuca sativa var.Roman (lettuce) seedlings assessed as root length at 75 uM after 120 hr (reference value: 18 to 19 mm); type: functional, organism-based
[20] = test system: Lactuca sativa; test: Herbicidal activity against Lactuca sativa var.Roman (lettuce) seedlings assessed as root length at 10 uM after 120 hr (reference value: 18 to 19 mm); type: functional, organism-based
[21] = test system: Lolium multiflorum; test: Herbicidal activity against Lolium multiflorum var. Gulf (Italian ryegrass) seedlings assessed as shoot length rate at 0.5 uM after 48 hr relative to control; type: functional, organism-based; in short: as §1
[22] = test system: Lolium multiflorum; test: Herbicidal activity against Lolium multiflorum var. Gulf (Italian ryegrass) seedlings assessed as shoot length rate at 10 uM after 48 hr relative to control; type: functional, organism-based; in short: as §1
[23] = test system: Lolium multiflorum; test: Herbicidal activity against Lolium multiflorum var. Gulf (Italian ryegrass) assessed as inhibition of seed respiration during germination after 72 hr by polarographic analysis; type: functional, organism-based
[24] = test system: Lactuca sativa; test: Herbicidal activity against Lactuca sativa var.Roman (lettuce) seedlings assessed as inhibition of seed germination at 5 uM after 48 hr; type: functional, organism-based
[25] = test system: Lactuca sativa; test: Herbicidal activity against Lactuca sativa var.Roman (lettuce) seedlings assessed as growth inhibition at 5 uM after 120 hr; type: functional, organism-based
[26] = test system: Lactuca sativa; test: Herbicidal activity against Lactuca sativa var.Roman (lettuce) seedlings assessed as root length at 50 uM after 120 hr (reference value: 18 to 19 mm); type: functional, organism-based
[27] = test system: Lactuca sativa; test: Herbicidal activity against Lactuca sativa var.Roman (lettuce) seedlings assessed as shoot length at 75 uM after 120 hr (reference value: 27 to 31 mm); type: functional, organism-based
[28] = test system: Lolium multiflorum; test: Herbicidal activity against Lolium multiflorum var. Gulf (Italian ryegrass) seedlings assessed as shoot length rate at 1 uM after 48 hr relative to control; type: functional, organism-based; in short: as §1
[29] = test system: Lolium multiflorum; test: Herbicidal activity against Lolium multiflorum var. Gulf (Italian ryegrass) seedlings assessed as root length rate at 1 uM after 48 hr relative to control; type: functional, organism-based; in short: as §1
[30] = test system: Lolium multiflorum; test: Herbicidal activity against Lolium multiflorum var. Gulf (Italian ryegrass) seedlings assessed as root length rate at 7.5 uM after 48 hr relative to control; type: functional, organism-based; in short: as §1
[31] = test system: Lolium multiflorum; test: Herbicidal activity against Lolium multiflorum var. Gulf (Italian ryegrass) seedlings assessed as root length rate at 5 uM after 48 hr relative to control; type: functional, organism-based; in short: as §1
[32] = test system: Lactuca sativa; test: Herbicidal activity against Lactuca sativa var.Roman (lettuce) seedlings assessed as shoot length at 5 uM after 120 hr (reference value: 27 to 31 mm); type: functional, organism-based
[33] = test system: Lactuca sativa; test: Herbicidal activity against Lactuca sativa var.Roman (lettuce) seedlings assessed as seed germination rate at 10 uM after 48 hr relative to control; type: functional, organism-based
[34] = test system: Lactuca sativa; test: Herbicidal activity against Lactuca sativa var.Roman (lettuce) seedlings assessed as seed germination rate at 3 uM after 48 hr relative to control; type: functional, organism-based
[35] = test system: Lactuca sativa; test: Herbicidal activity against Lactuca sativa var.Roman (lettuce) seedlings assessed as seed germination rate at 0.5 uM after 48 hr relative to control; type: functional, organism-based
[36] = test system: Lolium multiflorum; test: Herbicidal activity against Lolium multiflorum var. Gulf (Italian ryegrass) seedlings assessed as root length rate at 10 uM after 48 hr relative to control; type: functional, organism-based; in short: as §1
[37] = test system: Lactuca sativa; test: Herbicidal activity against Lactuca sativa var.Roman (lettuce) seedlings assessed as shoot length at 25 uM after 120 hr (reference value: 27 to 31 mm); type: functional, organism-based
[38] = test system: Lactuca sativa; test: Herbicidal activity against Lactuca sativa var.Roman (lettuce) seedlings assessed as seed germination rate at 7.5 uM after 48 hr relative to control; type: functional, organism-based
[39] = test system: Lactuca sativa; test: Herbicidal activity against Lactuca sativa var.Roman (lettuce) seedlings assessed as seed germination rate at 1 uM after 48 hr relative to control; type: functional, organism-based
[40] = test system: Lactuca sativa; test: Herbicidal activity against Lactuca sativa var.Roman (lettuce) seedlings assessed as seed germination rate at 5 uM after 48 hr relative to control; type: functional, organism-based
[41] = test system: Trifolium pratense; test: Herbicidal activity against Trifolium pratense var. Kenland (red clover) seedlings assessed as partial inhibition of hypocotyle growth up to 15 uM after 48 hr; type: functional, organism-based
[42] = test system: Lactuca sativa; test: Herbicidal activity against Lactuca sativa var.Roman (lettuce) seedlings assessed as partial inhibition of hypocotyle growth up to 10 uM after 48 hr; type: functional, organism-based

In the case of “TRIS(1-METHYL-2-PYRROLYL)BISMUTH [listing 1 of 2 here]”, the IC50 ([1]; read-out: I50) is reported as 8.4 µM, the IC50 [2] is reported as 7.5 µM and the IC50 [3] is reported as 33.8 µM. It also gave an IC50 [4] of 17.1 µM, an IC50 [5] of 34 µM and an LC50 [6] of 638 µM.

For TRIS(2-THIENYL)BISMUTH, the Activity [7] was 52%, the Activity [8] was 36 mm and the inhibition [1] was “Dose-dependent effect”. The inhibition [9] was “Active”, the Activity [10] was 46% and the Activity [11] was “inactive”. The Activity [12] was 3 mm, the Activity [13] was 5 mm and the Activity [14] was 9 mm. The Activity [15] was 71%, the Activity [16] was 70% and the Activity [17] was 75%. For the same molecule, the Activity [18] was “Active”, the Activity [19] was 0 mm and the Activity [20] was 5 mm. The Activity [21] was 84%, the Activity [22] was 37% and the inhibition [23] was “inactive”. The inhibition [24] was “Active”, the inhibition [25] was 30% and the Activity [26] was 2 mm. For the same molecule, the Activity [27] was 0 mm, the Activity [28] was 82% and the Activity [29] was 88%. For the same molecule, the Activity [30] was 50%, the Activity [31] was 76% and the Activity [32] was 33 mm. The Activity [33] was 60%, the Activity [34] was 85% and the Activity [35] was 90%. The Activity [36] was 30%, the Activity [37] was 7 mm and the Activity [38] was 70%. The Activity [39] was 90% and the Activity [40] was 80%.

`O=c1c(O)c(-c2ccc(O)c(O)c2)oc2cc(O)cc(O)c12` was tested, and the Activity [18] was “Active”.

“TRIS(1-METHYL-2-PYRROLYL)BISMUTH [listing 2 of 2 here]” was tested, and the Activity [7] was 76%, the Activity [8] was 30 mm and the inhibition [1] was “Dose-dependent effect”. For the same molecule, the inhibition [9] was “Active”, the Activity [10] was 64% and the Activity [11] was “inactive”. The Activity [12] was 0 mm, the Activity [14] was 9 mm and the Activity [15] was 82%. For the same molecule, the Activity [16] was 112%, the Activity [17] was 66% and the “growth inhibition (GI)” value [41] was “Active”. The Activity [18] was “Active”, the Activity [19] was 0 mm and the Activity [20] was 11 mm. For the same molecule, the Activity [21] was 93%, the Activity [22] was 28% and the inhibition [23] was “inactive”. The inhibition [24] was “Active”, the “growth inhibition (GI)” value [42] was “Active” and the inhibition [25] was 30%. For the same molecule, the Activity [26] was 0 mm, the Activity [27] was 0 mm and the Activity [28] was 84%. For the same molecule, the Activity [29] was 78%, the Activity [30] was 60% and the Activity [31] was 46%. The Activity [32] was 29 mm, the Activity [33] was 60% and the Activity [34] was 80%. The Activity [35] was 85%, the Activity [36] was 34% and the Activity [38] was 65%. For the same molecule, the Activity [39] was 85% and the Activity [40] was 76%.
